The source made the active and inactive calls. No cut-off for these calls is given here.
Tests used:
A549 [1] = experiment: Cytostatic activity against human A549 cells by MTT assay; format: functional, cell-based
Summary of the method: (§1)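 A549 cells in medium with 10% FBS and 1% penicillin–streptomycin, exposed to compound for 48 h. MTT (5 mg/mL stock) added at the end of exposure, then 3 h further incubation. Formazan dissolved in DMSO and read at 550 nm (reference 700 nm) as a measure of succinate dehydrogenase activity. IC50 taken from the concentration–response curve. Microscopy used for confirmation.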

A549 [2] = experiment: Cytotoxicity against human A549 cells assessed as induction of cell death at 24 uM after 48 hrs by microscopic analysis; format: functional, cell-based
A549 [3] = experiment: Induction of reactive oxygen species generation in human A549 cells at 6 uM incubated in dark for 1 hr by H2DCFDA dye-based flow cytometric analysis; format: functional, cell-based
Summary of the method: (§2)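 A549 cells (4 × 10^5 cells/dish) preloaded with 20 μM H2DCFDA for 1 h, then exposed to compound (6 or 24 μM) for 1 h in the dark at 37 °C. H2O2 at 100 μM served as positive control. Cells washed, resuspended in FACS buffer with 0.3% BSA, and analysed by flow cytometry for intracellular DCF fluorescence intensity.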

A549 [4] = experiment: Induction of reactive oxygen species generation in human A549 cells at 24 uM incubated in dark for 1 hr by H2DCFDA dye-based flow cytometric analysis; format: functional, cell-based; summary of the method: as §2
A549 [5] = experiment: Induction of apoptosis in human A549 cells at 24 uM after 24 hrs by FITC-annexin V/propidium iodide staining-based flow cytometric analysis; format: functional, cell-based
Summary of the method: (§3)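 A549 cells (5 × 10^5 cells/dish) exposed to compound (24 μM, or 100 nM for vinblastine) for 24 h. Cells washed twice with PBS and stained with FITC–annexin V plus propidium iodide in FACS buffer with 0.3% BSA. Quadrant distribution read by flow cytometry against untreated cells.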

A549 [6] = experiment: Effect on Bcl-XL protein expression in human A549 cells at 24 uM after 6 to 24 hrs by Western blot analysis; format: functional, cell-based
Summary of the method: (§4)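 Total lysates of A549 cells harvested at 0, 6, 12 and 24 h after exposure to 24 μM test agent or 100 nM vinblastine. Proteins resolved, transferred to PVDF and probed for Bcl-xL, Mcl-1, Bcl-2, Bax-1, Bid, PUMA, Bim, Bik and p53, with antibodies diluted in BlockAce and β-actin as loading reference.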

A549 [7] = experiment: Effect on Mcl-1 protein expression in human A549 cells at 24 uM after 6 to 24 hrs by Western blot analysis; format: functional, cell-based; summary of the method: as §4
A549 [8] = experiment: Effect on Bcl-2 protein expression in human A549 cells at 24 uM after 6 to 24 hrs by Western blot analysis; format: functional, cell-based; summary of the method: as §4
A549 [9] = experiment: Effect on Bax-1 protein expression in human A549 cells at 24 uM after 6 to 24 hrs by Western blot analysis; format: functional, cell-based; summary of the method: as §4
A549 [10] = experiment: Effect on Bid protein expression in human A549 cells at 24 uM after 6 to 24 hrs by Western blot analysis; format: functional, cell-based; summary of the method: as §4
A549 [11] = experiment: Effect on Puma protein expression in human A549 cells at 24 uM after 6 to 24 hrs by Western blot analysis; format: functional, cell-based; summary of the method: as §4
A549 [12] = experiment: Effect on BimEL protein expression in human A549 cells at 24 uM after 6 to 24 hrs by Western blot analysis; format: functional, cell-based; summary of the method: as §4
A549 [13] = experiment: Effect on Bik protein expression in human A549 cells at 24 uM after 6 to 24 hrs by Western blot analysis; format: functional, cell-based; summary of the method: as §4
A549 [14] = experiment: Effect on p53 protein expression in human A549 cells at 24 uM after 6 to 24 hrs by Western blot analysis; format: functional, cell-based; summary of the method: as §4
A549 [15] = experiment: Induction of autophagy in human A549 cells assessed as increase in LC3-2 expression at 6 uM by Western blot analysis; format: functional, cell-based; settings: TDE = time-dependent effect
Summary of the method: (§5)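 A549 and MCF7 cells exposed to 6 μM compound, with everolimus 5 μM as autophagy positive control. Total lysates harvested at 0, 4, 8, 12 or 24 h. LC3-I and LC3-II (lipidated) levels assessed by Western blot with LC3B antibody.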

MCF7 = experiment: Induction of autophagy in human MCF7 cells assessed as LC3 lipidation at 6 uM after 4 to 24 hrs by Western blot analysis; format: functional, cell-based; summary of the method: as §5
A549 [16] = experiment: Prevention of autophagosome degradation in human A549 cells assessed as upregulation of p62 expression at 6 uM after 6 hrs by Western blot analysis; format: functional, cell-based
Summary of the method: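 A549 cells kept in serum-free medium for 1 h, then exposed to 6 μM compound or 5 μM everolimus, with or without bafilomycin A1 (400 nM), for 6 h. LC3 and p62 levels in lysates assessed by Western blot to follow autophagic flux.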

A549 [17] = experiment: Induction of autophagic punctation in human A549 cells assessed as increase of puncta with LC3 at 6 uM after 6 hrs by immunofluorescence staining-based microscopic analysis relative to control; format: functional, cell-based
Summary of the method: (§6)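 A549 cells on chamber slides placed in serum-free medium for 1 h, then exposed for 6 h to 6 μM compound, 5 μM everolimus or 400 nM bafilomycin A1. Fixed in ice-cold methanol for 15 min at −20 °C and blocked. Stained for LC3B, LAMP2 and p62 with Alexa Fluor 488/546/647 secondaries, mounted with DAPI, and puncta assessed by fluorescence microscopy.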

A549 [18] = experiment: Induction of autophagic punctation in human A549 cells assessed as increase of puncta with p62 at 6 uM after 6 hrs by immunofluorescence staining-based microscopic analysis relative to control; format: functional, cell-based; summary of the method: as §6
A549 [19] = experiment: Effect on localization of lysosome puncta with LAMP2 in human A549 cells at 6 uM after 6 hrs by immunofluorescence staining-based microscopic analysis relative to control; format: functional, cell-based; summary of the method: as §6
[20] = target: Serine/threonine-protein kinase mTOR (Homo sapiens) (UniProt P42345); experiment: Effect on mTOR phosphorylation at ser2448 in human A549 cells at 6 uM after 3 to 24 hrs by Western blot analysis; format: cell-based
Summary of the method: (§7)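 A549 total lysates harvested 3, 6, 12 or 24 h after exposure to 6 μM compound or 5 μM everolimus. Western blot on PVDF with antibodies to phospho-mTOR Ser2448, phospho-AKT Thr308 and Ser473, phospho-p70S6K Thr389, phospho-PDK1 Ser241 and PRAS40 Thr246, alongside total proteins and β-actin.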

[21] = target: Serine/threonine-protein kinase mTOR (Homo sapiens) (UniProt P42345); experiment: Inhibition of mTOR in human A549 cells assessed as downregulation of p70S6K phosphorylation at thr389 at 6 uM after 3 to 24 hrs by Western blot analysis; format: cell-based; summary of the method: as §7
A549 [22] = experiment: Inhibition of AKT in human A549 cells assessed as downregulation of PRAS40 phosphorylation at thr246 at 6 uM after 3 to 12 hrs by Western blot analysis; format: cell-based; summary of the method: as §7
A549 [23] = experiment: Inhibition of AKT phosphorylation at thr308 in human A549 cells at 6 uM after 3 to 24 hrs by Western blot analysis; format: cell-based; summary of the method: as §7
A549 [24] = experiment: Inhibition of AKT phosphorylation at Ser473 in human A549 cells at 6 uM after 3 to 6 hrs by Western blot analysis; format: cell-based; summary of the method: as §7
[25] = target: T1, 3-phosphoinositide-dependent protein kinase 1 (Homo sapiens) (UniProt O15530); experiment: Effect on PDK1 phosphorylation at Ser241 in human A549 cells at 6 uM after 3 to 24 hrs by Western blot analysis; format: cell-based; summary of the method: as §7
T1 sequence (whole entry): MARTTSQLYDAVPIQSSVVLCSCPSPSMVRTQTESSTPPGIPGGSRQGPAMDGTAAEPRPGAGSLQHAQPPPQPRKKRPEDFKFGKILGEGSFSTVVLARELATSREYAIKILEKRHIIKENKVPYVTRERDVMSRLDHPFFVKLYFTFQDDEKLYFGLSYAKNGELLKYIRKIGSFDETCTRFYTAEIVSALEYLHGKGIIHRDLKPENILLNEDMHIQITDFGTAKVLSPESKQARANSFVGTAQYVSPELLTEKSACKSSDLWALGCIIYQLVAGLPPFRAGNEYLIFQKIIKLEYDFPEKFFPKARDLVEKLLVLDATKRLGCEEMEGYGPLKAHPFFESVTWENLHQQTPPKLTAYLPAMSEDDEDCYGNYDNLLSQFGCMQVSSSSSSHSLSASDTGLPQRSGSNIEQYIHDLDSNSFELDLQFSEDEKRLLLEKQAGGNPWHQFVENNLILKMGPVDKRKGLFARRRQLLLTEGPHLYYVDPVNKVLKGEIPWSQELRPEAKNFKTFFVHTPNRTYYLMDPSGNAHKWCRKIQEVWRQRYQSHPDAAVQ

A549 [26] = experiment: Effect on morphological changes in lysosome puncta in human A549 cells at 6 uM after 6 hrs by immunofluorescence staining-based microscopic analysis relative to control; format: functional, cell-based; summary of the method: as §6
A549 [27] = experiment: Induction of autophagy in human A549 cells assessed as increase in LC3-2 expression at 6 uM after 4 to 24 hrs by Western blot analysis
A549 [28] = experiment: Cytostatic activity against human A549 cells after 48 hrs by MTT assay; format: functional, cell-based; summary of the method: as §1
A549 [29] = experiment: Cytotoxicity against human A549 cells assessed as induction of cell death by microscopic analysis; format: functional, cell-based
A549 [30] = experiment: Induction of apoptosis in human A549 cells assessed as early apoptotic cells at 100 nM after 24 hrs by FITC-annexin V/propidium iodide staining-based flow cytometric analysis relative to control; format: functional; summary of the method: as §3
A549 [31] = experiment: Induction of apoptosis in human A549 cells assessed as late apoptotic cells at 100 nM after 24 hrs by FITC-annexin V/propidium iodide staining-based flow cytometric analysis relative to control; format: functional; summary of the method: as §3
A549 [32] = experiment: Downregulation of Bcl-XL protein expression in human A549 cells at 100 nM after 24 hrs by Western blot analysis; format: functional, cell-based; summary of the method: as §4
A549 [33] = experiment: Downregulation of Mcl-1 protein expression in human A549 cells at 100 nM after 24 hrs by Western blot analysis; format: functional, cell-based; summary of the method: as §4
A549 [34] = experiment: Downregulation of BimEL protein expression in human A549 cells at 100 nM after 24 hrs by Western blot analysis; format: functional, cell-based; summary of the method: as §4
A549 [35] = experiment: Upregulation of p53 protein expression in human A549 cells at 100 nM after 24 hrs by Western blot analysis; format: functional, cell-based; summary of the method: as §4

CC[C@@]12CCCN3CCc4c(n(c5ccccc45)[C@H](c4ccc(O)c5c4N[C@@H]4CC[C@@]6(CC)CCCN7CC[C@@]54[C@H]76)C1)[C@H]32 [BISLEUCONOTHINE A]
Activity (A549 [1]): Dose-dependent effect | IC50 (A549 [1]): 8 µM | Activity (A549 [2]): Active | Activity (A549 [3]): inactive | Activity (A549 [4]): Active | Activity (A549 [5]): inactive | Activity (A549 [6]): inactive | Activity (A549 [7]): inactive | Activity (A549 [8]): inactive | Activity (A549 [9]): inactive | Activity (A549 [10]): inactive | Activity (A549 [11]): inactive | Activity (A549 [12]): inactive | Activity (A549 [13]): inactive | Activity (A549 [14]): inactive | Activity (A549 [15]): tde | Activity (MCF7): Active | Activity (A549 [16]): Active | Activity (A549 [17]): Active | Activity (A549 [18]): Active | Activity (A549 [19]): Active | Activity [20]: inactive | inhibition [21]: Active | inhibition (A549 [22]): Active | inhibition (A549 [23]): Active | inhibition (A549 [24]): Active | Activity [25]: inactive | Activity (A549 [26]): Active | Activity (A549 [27]): Active

CC[C@]1(O)C[C@@H]2CN(CCc3c([nH]c4ccccc34)[C@@](C(=O)OC)(c3cc4c(cc3OC)N(C)[C@H]3[C@@](O)(C(=O)OC)[C@H](OC(C)=O)[C@]5(CC)C=CCN6CC[C@]43[C@@H]65)C2)C1 [VINBLASTINE]
Activity (A549 [28]): Dose-dependent effect | Activity (A549 [29]): Active | Activity (A549 [30]): 30% | Activity (A549 [31]): 30% | Activity (A549 [32]): Active | Activity (A549 [33]): Active | Activity (A549 [34]): Active | Activity (A549 [35]): Active

— ChEMBL document CHEMBL3596140, “Bisleuconothine A Induces Autophagosome Formation by Interfering with AKT-mTOR Signaling Pathway” (J Nat Prod, 2015)
